Compound activity from PubChem.
IDH1 mut inh = inhibitors of IDH1 R132H reductase, primary screen, biochemical, plate reader, single point. diaphorase/resazurin fluorescence, 60 min. 70,000 compounds, 0.18% hits. Isocitrate dehydrogenase [NADP] cytoplasmic (Homo sapiens), O75874. inhibition, % at 10 µM; in the data active = inhibition above about 34%; inconclusive = no clear call, values can overlap the other calls; inactive = below about 11%;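 note: 0% = DMSO and 100% = no enzyme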
Target sequence (O75874 whole entry R132H): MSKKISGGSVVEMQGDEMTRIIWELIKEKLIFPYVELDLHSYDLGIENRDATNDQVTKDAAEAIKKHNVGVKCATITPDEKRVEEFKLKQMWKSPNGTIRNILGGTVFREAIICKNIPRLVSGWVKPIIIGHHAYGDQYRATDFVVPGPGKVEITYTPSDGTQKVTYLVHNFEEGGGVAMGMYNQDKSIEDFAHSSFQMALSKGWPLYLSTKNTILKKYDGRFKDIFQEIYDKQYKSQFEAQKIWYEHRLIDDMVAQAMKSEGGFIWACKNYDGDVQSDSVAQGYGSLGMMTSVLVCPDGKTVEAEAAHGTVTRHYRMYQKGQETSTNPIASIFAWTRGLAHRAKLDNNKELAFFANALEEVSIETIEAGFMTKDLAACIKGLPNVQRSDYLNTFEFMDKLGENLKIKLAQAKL
T cruzi growth = T. cruzi intracellular proliferation inhibitors, primary screen, cell-based, beta-gal Tulahuen parasites, NIH3T3 host, luminescence; T. cruzi beta-gal in NIH3T3, GalScreen luminescence, 90 h; inhibition, % at 8.34 µM; 77,000 compounds, 5.9% hits;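 active = mean inhibition above about 93%, with at least 55% of replicates each passing it, limit read from the data, passing the limit was not always enough; inconclusive = only one of those two conditions holds; inactive = neither condition holds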
Pf Dd2 inh = P. falciparum Dd2 growth inhibitors, primary screen, SYBR Green fluorescence, single dose replicates. AID 1159554, 2015. activity change, % at 10 µM. 72 h; hits give low values. 94,000 compounds, 2.3% hits; in the data active = activity change below about -80%; inconclusive = no clear call, values can overlap the other calls
GASC1 inh = inhibitors of GASC-1 (KDM4C) histone demethylase, primary screen, biochemical, single concentration HTS; Lysine-specific demethylase 4C (Homo sapiens), Q9H3R0; GST-KDM4C 2-372, H3K9me3 peptide, LANCE TR-FRET; inhibition, % at 12.5 µM; 96,000 compounds, 0.15% hits;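 active = mean replicate inhibition above about 25%, with at least 55% of replicates also reaching it, limit read from the data, passing the limit was not always enough; inconclusive = only one of those two conditions met; inactive = neither condition met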
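Material: GST-tagged GASC-1 (JMJD2C) catalytic fragment, aa 2-372. Input: enzyme final amount 10 nM. Medium: HEPES buffer, pH 7.5, plus ascorbate. Reagent: H3K9me3 peptide substrate, Fe(II), 2-oxoglutarate. Doses: single dose. Times: reaction 30 min RT, detection step 1 h RT. Measured by: LANCE TR-FRET. Evaluation: Fall in 671/618 emission ratio as inhibition.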
The depositor's hits bear a star; ! = not confirmed by another sample. Only some compounds are listed: those with a hit (about 5.8% of all), similar ones and a draw of the others.

For COc1ccc2c3c([nH]c2c1)[C@H](CO)N(Cc1cc(F)ccc1F)CC31CN(C(=O)C2CCC2)C1 the results were Pf Dd2 inh -88* and GASC1 inh 0.
For CC(C)(C)NS(=O)(=O)c1ccc(NC(=O)CSc2nc3ccccc3[nH]2)cc1 the results were IDH1 mut inh 0.
`Cc1ccc(C(=O)C2C(=O)C(=O)N(Cc3ccco3)C2c2ccc(F)cc2)o1` (stereo not given) gave IDH1 mut inh 0.
For CCOC(=O)c1c(-c2ccccc2)csc1NC(=O)Cn1cnc2ccccc2c1=O the results were IDH1 mut inh 0.
For C[C@@H]1CN([C@H](C)CO)C(=O)c2c(c3ccccc3n2C)-c2ccccc2CO[C@H]1CN(C)S(=O)(=O)c1ccc(Cl)cc1 the results were IDH1 mut inh -2, T cruzi growth 91, Pf Dd2 inh -84* and GASC1 inh -2.
Screening C[C@H]1CN([C@@H](C)CO)C(=O)c2cc(NC(=O)Nc3ccc(C(F)(F)F)cc3)ccc2O[C@@H]1CN(C)Cc1ccc(C(=O)Nc2ccccc2N)cc1 returned IDH1 mut inh 0, T cruzi growth -97, Pf Dd2 inh -93* and GASC1 inh 0.
For Cc1noc(C)c1NC(=O)N(C)C[C@H]1Oc2c(NC(=O)Nc3ccc(C(F)(F)F)cc3)cccc2C(=O)N([C@@H](C)CO)C[C@H]1C the results were IDH1 mut inh -1, T cruzi growth 90, Pf Dd2 inh -86* and GASC1 inh 1.
COc1ccccc1C#Cc1ccc([C@@H]2[C@@H](C#N)N(C(=O)C3CCCC3)[C@H]2CO)cc1 was read as Pf Dd2 inh -88* and GASC1 inh -1.
For COc1cccc(C#Cc2ccc([C@@H]3[C@H](C#N)N(C(=O)C4CCC4)[C@H]3CO)cc2)c1 the results were T cruzi growth 89, Pf Dd2 inh -50 and GASC1 inh 0.
Screening COCC(=O)N1CC2(C1)CN(Cc1ccccn1)[C@@H](CO)c1[nH]c3cc(OC)ccc3c12 returned Pf Dd2 inh -82* and GASC1 inh -2.
C[C@@H]1CN([C@@H](C)CO)C(=O)c2cccc(NC(=O)CCCCCC(=O)Nc3ccccc3N)c2O[C@@H]1CN(C)S(=O)(=O)c1ccccc1 was read as Pf Dd2 inh -90* and GASC1 inh 0.
Cc1ccc(S(=O)(=O)N(C)C[C@@H]2OCCCC[C@@H](C)Oc3ccc(NC(=O)Nc4ccccc4)cc3C(=O)N([C@@H](C)CO)C[C@@H]2C)cc1 was read as T cruzi growth 25, Pf Dd2 inh -91* and GASC1 inh 0.
COc1ccc(-c2cn(S(=O)(=O)c3ccccc3OC)nc2N)cc1OC was read as IDH1 mut inh -1.
For C[C@@H]1CN([C@@H](C)CO)C(=O)c2cc(NC(=O)Nc3ccccc3)ccc2O[C@@H](C)CCCCO[C@@H]1CN(C)Cc1ccc(C(F)(F)F)cc1 the results were IDH1 mut inh 0, T cruzi growth 83, Pf Dd2 inh -82* and GASC1 inh 1.
`C[C@H](CO)N1C[C@H](C)[C@@H](CN(C)Cc2ccc(C(=O)Nc3ccccc3N)cc2)Oc2c(NC(=O)Nc3ccccc3)cccc2C1=O` gave T cruzi growth 87, Pf Dd2 inh -86* and GASC1 inh 0.
`OC[C@@H]1Nc2ccc(-c3ccccc3)cc2[C@@H]2[C@H]1CCN2Cc1ccc(F)cc1` gave T cruzi growth 75, Pf Dd2 inh -71 and GASC1 inh 1.
For COCc1nc2ccccc2n1CCOc1ccc(Br)cc1 the results were IDH1 mut inh -1.
Screening OC[C@@H]1[C@@H](c2ccc(C#Cc3ccccc3)cc2)[C@H]2CN(Cc3cncnc3)CCCCN12 returned T cruzi growth 70, Pf Dd2 inh -32 and GASC1 inh -1.
`C[C@@H]1CN([C@H](C)CO)C(=O)c2cccc(NC(=O)CCCCCC(=O)Nc3ccccc3N)c2O[C@@H]1CN(C)Cc1ccc2c(c1)OCO2` gave IDH1 mut inh 0, Pf Dd2 inh -85* and GASC1 inh 11.
Screening Cc1[nH]n(-c2ccccc2)c(=S)c1C=NC(C)Cc1ccccc1 (stereo not given) returned IDH1 mut inh -5.
`CC(C)c1ccc(NC(=O)CSc2n[nH]c(-c3ccc(Cl)cc3)n2)cc1` gave IDH1 mut inh 0.
Screening N#Cc1cccc(-c2ccc(C3[C@@H]4CN(S(=O)(=O)c5ccc(F)cc5)C[C@H]3N4)cc2)c1 (stereo not given in full) returned Pf Dd2 inh -72 and GASC1 inh 34*!.
C[C@@H]1CN([C@H](C)CO)C(=O)c2cc(NC(=O)Nc3ccccc3)ccc2O[C@@H](C)CCCCO[C@@H]1CN(C)Cc1ccc(C(F)(F)F)cc1 was read as IDH1 mut inh 0, T cruzi growth 82, Pf Dd2 inh -85* and GASC1 inh -2.
O=C(c1ccc(F)cc1)N1CCCCN2[C@H](CO)[C@H](c3ccc(/C=C/c4ccccc4)cc3)[C@H]2C1 was read as T cruzi growth 61, Pf Dd2 inh -46 and GASC1 inh -1.
For C[C@@H]1CCCCO[C@@H](CN(C)Cc2ccc3c(c2)OCO3)[C@H](C)CN([C@H](C)CO)C(=O)c2cc(NC(=O)Nc3cccc4ccccc34)ccc2O1 the results were IDH1 mut inh 1, T cruzi growth 45, Pf Dd2 inh -91* and GASC1 inh -6.
`CC(C)NC(=O)N1[C@H](CO)[C@H](c2ccc(C#CC3CC3)cc2)[C@@H]1C#N` gave T cruzi growth 76, Pf Dd2 inh 2 and GASC1 inh -1.
For Cc1noc(C)c1S(=O)(=O)Nc1cccc2c1O[C@@H](CN(C)Cc1ccccc1)[C@@H](C)CN([C@H](C)CO)C2=O the results were IDH1 mut inh -2, T cruzi growth 9, Pf Dd2 inh 14 and GASC1 inh 0.
`CCCN(C)C[C@@H]1Oc2cc(C#Cc3cccnc3)ccc2S(=O)(=O)N([C@H](C)CO)C[C@@H]1C` gave IDH1 mut inh 1, T cruzi growth 51, Pf Dd2 inh -88* and GASC1 inh 6.
For CC(C)(C)C1CCc2c(sc(NC(=O)CSc3n[nH]c(-c4ccco4)n3)c2C#N)C1 (stereo not given) the results were IDH1 mut inh 0.
`COc1ccc(C#Cc2cccc(-c3nc(C(=O)Nc4ccc(-c5ccccc5)cc4)cc4c3[C@@H](CCO)N(S(=O)C(C)(C)C)C4)c2)cc1OC` (stereo not given in full) gave Pf Dd2 inh -89* and GASC1 inh -2.
O=C1c2oc3ccccc3c(=O)c2C(c2cccc(Oc3ccccc3)c2)N1CCCO (stereo not given) was read as IDH1 mut inh 0.
`Cc1cc(Cl)c(S(=O)(=O)Nc2cccc(Br)c2)cc1OCC(N)=O` gave IDH1 mut inh 0.
C[C@@H]1CCCCO[C@H](CN(C)CC2CC2)[C@H](C)CN([C@H](C)CO)C(=O)c2cc(NC(=O)C3CCCCC3)ccc2O1 was read as T cruzi growth 89, Pf Dd2 inh -83* and GASC1 inh -1.
